eIF4E 4G PPI: inhibitors of eIF4E and eIF4G interaction in translation initiation. P63073+Q04637. TR-FRET eIF4E-eIF4GI(517-606) binding, 2 h. inhibition, % at 21.7 µM. 220,000 compounds, 0.37% hits. AID 782;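 note: 0% = full FRET control wells and 100% = background wells lacking eIF4GI fragment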
Target sequence (P63073 whole entry, looked up, the tested form may be a part): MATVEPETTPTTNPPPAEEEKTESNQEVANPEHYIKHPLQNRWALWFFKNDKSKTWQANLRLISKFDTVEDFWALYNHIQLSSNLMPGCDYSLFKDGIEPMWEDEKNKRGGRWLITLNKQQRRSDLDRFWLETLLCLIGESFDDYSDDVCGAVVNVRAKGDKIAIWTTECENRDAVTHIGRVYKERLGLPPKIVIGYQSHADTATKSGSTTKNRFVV
Target sequence (Q04637 whole entry, looked up, the tested form may be a part): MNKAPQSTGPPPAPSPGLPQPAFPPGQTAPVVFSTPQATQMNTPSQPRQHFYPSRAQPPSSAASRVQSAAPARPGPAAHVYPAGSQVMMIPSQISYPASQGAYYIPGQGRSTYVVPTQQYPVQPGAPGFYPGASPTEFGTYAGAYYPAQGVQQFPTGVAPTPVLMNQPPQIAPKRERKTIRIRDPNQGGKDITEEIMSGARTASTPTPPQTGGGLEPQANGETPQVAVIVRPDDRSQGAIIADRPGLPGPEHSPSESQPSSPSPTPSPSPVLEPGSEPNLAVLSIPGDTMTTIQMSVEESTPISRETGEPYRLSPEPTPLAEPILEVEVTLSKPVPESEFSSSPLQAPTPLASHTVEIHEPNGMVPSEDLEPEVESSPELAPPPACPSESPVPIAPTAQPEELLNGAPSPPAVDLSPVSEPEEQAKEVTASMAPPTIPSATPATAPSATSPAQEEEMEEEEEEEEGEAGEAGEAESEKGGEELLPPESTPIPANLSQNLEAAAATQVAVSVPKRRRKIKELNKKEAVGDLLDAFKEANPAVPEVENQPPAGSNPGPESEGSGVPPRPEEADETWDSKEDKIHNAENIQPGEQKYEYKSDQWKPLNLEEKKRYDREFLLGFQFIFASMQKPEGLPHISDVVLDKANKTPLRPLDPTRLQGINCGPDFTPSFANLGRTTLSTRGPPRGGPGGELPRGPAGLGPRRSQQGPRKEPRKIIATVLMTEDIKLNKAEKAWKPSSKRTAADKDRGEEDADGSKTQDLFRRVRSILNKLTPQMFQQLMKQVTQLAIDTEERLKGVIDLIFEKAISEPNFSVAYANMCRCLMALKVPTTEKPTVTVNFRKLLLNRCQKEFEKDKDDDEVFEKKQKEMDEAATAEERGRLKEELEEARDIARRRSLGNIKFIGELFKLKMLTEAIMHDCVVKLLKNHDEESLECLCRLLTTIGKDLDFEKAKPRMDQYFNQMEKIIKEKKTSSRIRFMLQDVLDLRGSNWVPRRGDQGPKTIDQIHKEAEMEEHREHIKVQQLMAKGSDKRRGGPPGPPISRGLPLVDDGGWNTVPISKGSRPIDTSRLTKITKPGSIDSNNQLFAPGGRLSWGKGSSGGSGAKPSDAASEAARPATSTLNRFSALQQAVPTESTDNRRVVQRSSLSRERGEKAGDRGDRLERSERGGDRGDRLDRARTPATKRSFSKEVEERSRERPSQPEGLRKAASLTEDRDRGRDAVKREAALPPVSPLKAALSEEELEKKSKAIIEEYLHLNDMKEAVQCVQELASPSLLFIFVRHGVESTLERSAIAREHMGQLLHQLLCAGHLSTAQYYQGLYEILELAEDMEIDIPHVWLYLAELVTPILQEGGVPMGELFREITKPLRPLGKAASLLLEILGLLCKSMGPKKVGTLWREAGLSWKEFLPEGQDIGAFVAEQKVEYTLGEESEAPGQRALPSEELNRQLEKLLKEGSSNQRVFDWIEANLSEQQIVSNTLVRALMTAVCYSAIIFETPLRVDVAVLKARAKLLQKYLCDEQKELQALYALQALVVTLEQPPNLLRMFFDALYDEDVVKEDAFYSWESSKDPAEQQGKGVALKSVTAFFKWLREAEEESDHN
Diaphorase act: counter-screen for diaphorase-based assays: diaphorase activators and chemical reducers; Diaphorase/resazurin coupled assay, resorufin fluorescence, 16 min; active compounds read high; 1 = vehicle wells, 0 = NADH-free wells; activation factor at 20 µM; 190,000 compounds, 0.005% hits; AID 1229;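 active = diaphorase activity raised at least twofold by the compound at 20 µM; inactive = activation factor below 2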
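Material: purified diaphorase enzyme from Clostridium kluyveri; Also added: 0.114 mM NADH and 0.1 mM resazurin, final amounts; Doses: single compound dose of 20 µM, 1% DMSO final; Times: 16 min enzyme reaction, ambient temperature; Detection: resorufin fluorescence, excitation 544 nm, emission 590 nm; Measure: increased resorufin signal from activators or reducing compounds.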
Hck Nef HTS: blocks Nef-activated human Hck kinase. 220,000 compounds, 0.68% hits. P08631. inhibition, % at 20 µM. Recombinant Hck-YEEI plus Nef, Z-Lyte FRET kinase assay;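 active = Hck-Nef kinase inhibition above about 50%, limit read from the data; inactive = inhibition below that limit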;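 note: 0% = DMSO with Hck plus Nef and 100% = Hck alone without Nef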
14-3-3 Bad inh: disrupts binding of bovine 14-3-3 zeta to phospho-Bad peptide; 220,000 compounds, 0.71% hits; P63103; TR-FRET 14-3-3zeta/Dy647-pBad peptide displacement, 1 h; inhibition, % at 21.7 µM; AID 781;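 active = inhibition above about 70%, limit read from the data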;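 note: 0% = full 14-3-3 plus peptide FRET controls and 100% = background without 14-3-3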
p47phox inh: inhibitors of human p47phox binding; p47phox/p22phox peptide binding, fluorescence polarization, 2 h; inhibition, % at 24.7 µM; AID 1274; 220,000 compounds, 0.53% hits;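 note: 0% = p47phox with labelled peptide and 100% = labelled peptide alone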
Starred values were filed as active, the others as inactive; x = no result shown; [ ] = dose if it differs, or a comment. This is a sample that favours compounds with a hit; in the whole collection about 2% have one here.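 Rule for the calls, unless noted: active = inhibition above about 30% (limit read from the data); inactive = the rest.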

SMILES | eIF4E 4G PPI | Diaphorase act | Hck Nef HTS | 14-3-3 Bad inh | p47phox inh
COc1nc(-c2ccccc2)ccc1-c1noc(COc2ccccc2)n1 | 0.5 | 0.8 | 5.2 | 82.2* | -66.8
O=C(CCN1CCCCC1)NNC(=O)C12CC3CC(CC(C3)C1)C2 | 1.6 | 1 | -8.8 | -2.3 | -5.0
Cc1cc(OCC(=O)Nc2ccccc2F)nc(C(C)C)n1 | -3.1 | 0.9 | 10.7 | -4.2 | -7.0
Cc1ccc(S(=O)(=O)Oc2ccc(/C=C(/NC(=O)c3ccccc3)C(=O)NC(C)C(=O)O)cc2)cc1 (configuration not stated) | -2.8 | 1 | -69.1 | -10.1 | 6.9
Cc1nc(-c2nnc(SCC(=O)Nc3ccc(C(F)(F)F)cc3)n2C)cs1 | 1.7 | x | 10.2 | 4.0 | -3.8
Cc1ccc2c(Cl)cc(Cl)c(OCC(=O)NCc3ccco3)c2n1 | 47.2*[fluorescence artefact?] | 0.5 | 2.8 | 39.2 | 1.8
COc1ccccc1-n1c(C)nc2cc(C(=O)O)ccc21 | -1.9 | 0.9 | 3.3 | 2.2 | 39.3*
Cc1ccccc1NC(=O)c1ccc(S(=O)(=O)N(C)C)cc1 | 2.1 | 0.9 | 0.4 | 2.8 | -12.6
COc1ccc(C/C(C)=N/NS(=O)(=O)c2ccc(Br)cc2)cc1 | -2.5 | 1 | 1.4 | -2.3 | -1.1
COc1ccc(C(=O)N/C(=C\c2ccccc2)C(=O)NC(CCSC)C(=O)O)cc1 (configuration not stated) | -3.3 | 0.7 | -0.6 | 9.1 | -11.3
O=C(CN1CCN(S(=O)(=O)c2ccc(Br)cc2)CC1)N/N=C/c1ccncc1 | 2.3 | x | 1.5 | 2.5 | 3.8
O=C(COC(=O)CCN1C(=O)/C(=C\C=C\c2ccccc2)SC1=S)Nc1cc(F)ccc1F | 0.9 | 0.7 | 126.4* | -10.3 | -12.8
CCN(CC)S(=O)(=O)c1cc(F)ccc1OC | 35.4* | 0.9 | -8.7 | 3.2 | -4.2
COc1ccc(CCNC(=O)c2cc3c(=O)n4cccc(C)c4nc3n(Cc3ccncc3)c2=N)cc1 | x | 0.9 | x | x | x
N#CCc1cnc2ccccc2n1 | 3.6 | x | 15.6 | 7.4 | 10.9
COC(=O)c1c(C)[nH]c(C)c1-c1ccccc1 | -3.1 | 1 | 2.0 | 80.5*[fluorescence artefact?] | -13.0
O=c1[nH]nc(N2CCOCC2)c(=O)[nH]1 | -2.8 | x | 2.4 | 18.6 | -3.5
COc1cccc(N2CCN(C3C4CC5CC(C4)CC3C5)CC2)c1 (configuration not stated) | 0.9 | 1 | -15.2 | 87.8* | -15.6
CCOc1ccccc1NC(=O)COC(=O)c1cc[n+]([O-])cc1 | -12.0 | x | 15.5 | 4.5 | 4.8
COc1ccc(C(=O)c2ccc(Br)cc2)cc1 | 3.5 | 1.1 | 0.2 | 12.7 | -6.1
CCN(CC)c1ccc(NC2=C(Cl)C(=O)c3ccccc3C2=O)cc1 | 19.4 | 0.5 | 1.6 | 2.6 | 34.8*
CCCC(=O)NC(c1ccc(OC)c(OC)c1)c1cc(Cl)c2cccnc2c1O (configuration not stated) | -1.5 | 0.6 | 5.1 | -19.7 | -6.5
O=C(Cc1ccccc1)NC1c2ccccc2-c2ccccc21 | 0.0 | 1 | 0.8 | 10.6 | 5.6
C=CCNC(=O)c1cc2c(=O)n3cc(C)ccc3nc2nc1NCC1CCCO1 (configuration not stated) | 9.0 | 0.9 | 178.8* | -7.7 | -2.1
CCCn1c(=N)c(C(=O)NC2CCCC2)cc2c(=O)n3cccc(C)c3nc21 | 1.4 | 1 | 187.3* | 3.0 | 0.4
SMILES | eIF4E 4G PPI | Diaphorase act | Hck Nef HTS | 14-3-3 Bad inh | p47phox inh
C/C(=N\NC(=O)Cn1nc(C)c([N+](=O)[O-])c1C)c1ccco1 | -3.9 | x | 22.6 | -2.7 | -14.5
Cc1c(C(=O)N/N=C/c2ccc(-c3ccccc3[N+](=O)[O-])o2)sc(N)c1C#N | 4.7 | 0.5 | 6.4 | 21.1 | -0.2
CCOP(=O)(OCC)c1nc(-c2ccc(Cl)cc2Cl)oc1N1CCOCC1 | 10.3 | 0.9 | 20.7 | 21.8 | -3.6
Cc1nn(-c2ccccc2)c(Cl)c1/C=N/Nc1ccc(S(=O)(=O)Nc2ccccc2C(=O)O)cc1[N+](=O)[O-] | 26.4 | 0.7 | 16.3 | 88.2*[fluorescence artefact?] | -19.8
COCCNC(=S)NCCCNc1nc2cc3c(cc2cc1C#N)OCO3 | -3.7 | 0.7 | 69.9* | 2.1 | 20.5
O=C(Cn1c2[n+](c3ccc(C(F)(F)F)cc31)CCCCC2)Nc1ccccc1 | 34.0*[fluorescence artefact?] | 1 | 2.3 | 4.4 | 3.2
Cc1c(/C(O)=C2\C(=O)C(=O)N(CCN(C)C)C2c2ccccc2)cnn1-c1ccccc1 (configuration not stated) | 0.8 | x | 23.5 | -3.7 | -9.2
CC(=O)N1C(C)(C)CC(=NOC(=O)c2ccccc2)CC1(C)C | -0.7 | 1 | 2.5 | 92.4* | -1.0
COc1cc2c(C)nc(C)c(C#N)c2cc1OC | 14.8 | 0.9 | 2.0 | 77.8* | -4.5
COC(=O)/C(C#N)=C/N(C)C | 0.5 | x | 17.9 | -0.3 | -17.9
CCCCNC(=O)c1cc2c(=O)n3cccc(C)c3nc2n(CCN2CCOCC2)c1=N | 7.8 | 0.9 | 29.9 | -16.6 | -5.3
CC(C)(C)c1cc(C(c2cccnc2)N2CCN(CCO)CC2)cc(C(C)(C)C)c1O (configuration not stated) | 7.7 | 0.8 | 32.9 | 7.8 | 11.2
O=C(O)/C=C/C(=O)Nc1ccc(NC(=O)c2ccccc2)c(Cl)c1 | 1.9 | 1 | 6.1 | 96.0* | -12.9
Cc1nc2ccc(NC(=O)c3cncc(Br)c3)cc2s1 | -2.6 | x | 16.8 | -2.0 | -28.4
CC(C)N(Cc1nc(-c2ccccc2)no1)C(=O)COc1ccccc1 | 62.3* | 0.8 | -0.7 | 12.8 | 11.5
COc1c(S(=O)(=O)NCCCN2CCOCC2)ccc(Cl)c1Cl | 86.2* | x | 25.4 | -9.8 | -3.0
CCN(c1ccccc1)S(=O)(=O)c1ccc(Cl)c(NC(=O)COC(=O)c2ccc(O)cc2)c1 | -1.1 | 0.6 | -0.8 | 12.9 | 10.4
S=C(N/N=C/c1cccc2ccccc12)Nc1cccc(Cl)c1 | -4.3 | x | 3.1 | 0.3 | -17.6
CC1(C)Cc2c(c(-c3ccco3)nc3sc4c(NCCN5CCOCC5)ncnc4c23)CO1 | -1.8 | 0.8 | 2.3 | -12.5 | -33.4
CCN(CC)S(=O)(=O)c1cc(C(=O)Oc2ccccc2OC)ccc1OC | 0.6 | 0.8 | -0.4 | -2.4 | -3.0
Nc1c(C(=O)NCC2CCCO2)c2nc3ccccc3nc2n1-c1ccccc1 (configuration not stated) | 3.6 | 0.6 | 54.6* | 19.8 | -11.3
COc1ccc(N=Cc2c(O)n(-c3ccc(OC)cc3)c(=O)c3ccccc23)cc1 | 13.9 | 0.8 | 32.1 | 75.5* | 32.9*
O=[N+]([O-])c1ccc(S(=O)(=O)N2CCN(Cc3c[nH]c4ccccc34)CC2)cc1 | -1.2 | 0.8 | 2.2 | 78.7* | -0.6
Cc1ccc(NC(=O)Cn2c(O)c(N=NC(N)=O)c3ccccc32)cc1 | -9.3 | x | 31.3 | -6.5 | -11.3
O=C(NC(=S)Nc1ccc(-c2ccc(CO)o2)cc1)c1cccs1 | -1.1 | 0.8 | 31.4 | 2.8 | -20.2
Cc1onc(-c2ccccc2)c1CNC(=O)C1COc2ccccc2O1 (configuration not stated) | 6.4 | x | 4.0 | 8.6 | -9.9
CCOC(=O)N1CCN(CC(=O)Nc2sc(CC)cc2C(=O)c2ccc(OC)cc2)CC1 | -3.5 | x | -4.5 | -2.0 | 5.9
COc1ccc2c(c1)O[C@H](c1ccc3c(c1)OCO3)[C@@H](OC(=O)N[C@H](C)C1CCCCC1)C2=O | 0.8 | 1 | 4.6 | 92.4* | 2.8

From PubChem BioAssay
